In brackets after ≈: the same amount, converted by molar mass.
How the values were obtained:
Liver microsomes = test: Stability of the compound in rat liver microsomes; type: ADME, Microsome
In short: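 Bioavailability (Fmax) predicted from incubation with rat liver microsomes.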

[1] = Pseudo-thermodynamic solubility of the compound at pH 6.5; type: physicochemical; settings: buffer, read-out: Therm_solubility
In short: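 Pseudo-thermodynamic solubility measured at pH 6.5.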

[2] = Stimulation of soluble guanylate cyclase activity in pre-contracted rabbit aortic rings assessed as inhibition of vasoconstriction; settings: Oryctolagus cuniculus
In short: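 Relaxation of rabbit aortic rings that were pre-contracted before exposure. IC50 given as the mean of three experiments.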

Hepatocyte = test: Stability of the compound in rat liver hepatocytes; type: ADME, cell-based
In short: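 Bioavailability (Fmax) predicted from incubation with rat liver hepatocytes.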

Rattus norvegicus [3] = test: Antihypertensive activity in po dosed spontaneously hypertensive rat assessed as reduction of blood pressure measured up to 24 hrs; type: functional, organism-based
In short: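 Oral gavage at 0 h in spontaneously hypertensive rats; controls given vehicle. Blood pressure expressed as a percentage of initial values (131–142 mmHg). Mean of 6–12 animals.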

[4] = Oral bioavailability in Wistar rat at 0.3 mg/kg; type: ADME, organism-based; settings: in vivo
In short: (§1)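 Wistar rats given 0.3 mg/kg as an intravenous bolus and by oral gavage, formulated in EtOH/PEG400/H₂O; mean values. AUC_norm was calculated from the concentration–time curve after the intravenous dose. Clearance was taken as total plasma (or total blood) clearance. Mean residence time, half-life and oral bioavailability were also derived.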

[5] = Mean residence time in Wistar rat at 0.3 mg/kg, iv and 0.3 mg/kg, po; type: ADME, organism-based; settings: in vivo; in short: as §1
[6] = Half life in Wistar rat at 0.3 mg/kg, iv and 0.3 mg/kg, po; type: ADME, organism-based; settings: in vivo; in short: as §1
[7] = Total blood clearance in Wistar rat at 0.3 mg/kg, iv and 0.3 mg/kg, po; type: ADME, organism-based; settings: whole blood
In short: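 Wistar rats received 0.3 mg/kg by intravenous bolus and by oral gavage, vehicle EtOH/PEG400/H₂O. Total blood clearance was reported as the mean value from these administrations.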

Rattus norvegicus [8] = test: Dose normalized AUC in Wistar rat at 0.3 mg/kg, iv; type: ADME, organism-based; design: dose 0.3 mg/kg, route intravenous; settings: in vivo; in short: as §1
[9] = Total plasma clearance in Wistar rat at 0.3 mg/kg, iv and 0.3 mg/kg, po; type: ADME, organism-based; in short: as §1

Compound | Stability (Liver microsomes) [%] | solubility thermodynamic [1] [µg/mL] | IC50 [2] [µM] | Stability (Hepatocyte) [%] | Activity (Rattus norvegicus [3]) | bioavailability [4] [%] | MRT [5] [h] | half-life [6] [h] | clearance [7] [mL/min/kg] | AUC/dose (Rattus norvegicus [8]) [kg·h/L] | clearance [9] [mL/min/kg]
O=c1[nH]nc(-c2nn(Cc3ccccc3F)c3ncccc23)o1 | 59 | 10 (≈ 32.1 µM) | 0.61 | – | – | – | – | – | – | – | –
Cn1nc(-c2nn(Cc3ccccc3F)c3ncccc23)[nH]c1=O | – | 4 (≈ 12.3 µM) | 0.87 | 74 | – | – | – | – | – | – | –
O=c1[nH]c(-c2nn(Cc3ccccc3F)c3ncccc23)no1 | – | 320 (≈ 1030 µM) | 1.26 | 98 | Dose-dependent effect | 75 | 1.9 | 1.4 | 11.7 | 2.79 | –
O=c1[nH]c(-c2nn(Cc3ccccc3F)c3ncccc23)ns1 | – | 11 (≈ 33.6 µM) | 0.52 | 90 | – | – | – | – | – | – | –
Fc1ccccc1Cn1nc(-c2noc(=S)[nH]2)c2cccnc21 | – | 280 (≈ 855 µM) | 1.1 | 69 | – | – | – | – | – | – | –
Fc1ccccc1Cn1nc(-c2nnn[nH]2)c2cccnc21 | – | 150 (≈ 508 µM) | 8.6 | 100 | – | 94 | – | 2.4 | – | 3.63 | 4.67
Nc1nc(-c2nn(Cc3ccccc3F)c3ncccc23)nc(N)c1N1CCOCC1 | – | – | 0.1 | 76 | – | 25 | – | 1.2 | 75 | 0.32 | –
CCn1nc(-c2nn(Cc3ccccc3F)c3ncccc23)[nH]c1=O | – | – | 0.73 | 69 | – | – | – | – | – | – | –
O=c1[nH]c(-c2nn(Cc3ccccc3F)c3ncccc23)nn1CC(F)(F)F | – | – | 0.61 | 91 | – | – | – | – | – | – | –
O=c1[nH]nc(-c2nn(Cc3ccccc3F)c3ncccc23)[nH]1 | – | 16 (≈ 51.6 µM) | 3.1 | 59 | – | – | – | – | – | – | –
